Reference: ChEMBL document CHEMBL2331551, “TOPS-MODE model of multiplexing neuroprotective effects of drugs and experimental-theoretic study of new 1,3-rasagiline derivatives potentially useful in neurodegenerative diseases” (2013)

Legend:
Assay type in all cases: functional, Neuron
[1] = Neuroprotection in Sprague-Dawley rat embryonic motor cortex neurons assessed as protection against 100 uM H2O2-induced neuronal death at 5 uM by MTT method
In short: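 Primary neurons cultured from embryonic day-19 Sprague-Dawley rat motor cortex. Cells were exposed to compound in the presence of H2O2 as the neurotoxic insult. Viability was read as MTT reduction, which reflects mitochondrial integrity and function and indicates the number of viable cells. Protection is given as mean ± SEM of at least three independent experiments.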

[2] = Neuroprotection in Sprague-Dawley rat embryonic motor cortex neurons assessed as protection against 100 uM glutamate-induced excitotoxicity at 5 uM by MTT method
In short: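 Primary cultures of motor cortex neurons from 19-day Sprague-Dawley rat embryos, challenged with glutamate as neurotoxic agent alongside the compound. Cell viability read by MTT reduction, taken as mitochondrial integrity and functional activity, reflecting the number of viable cells. Neuroprotection (NP) reported in %, as mean ± SEM from at least three independent experiments.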

[3] = Neuroprotection in Sprague-Dawley rat embryonic motor cortex neurons at 5 uM by MTT method
In short: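 Cultured neurons from embryonic day-19 Sprague-Dawley rat motor cortex, with compound alone and no neurotoxic agent added. Viability measured by MTT reduction, read as mitochondrial functional activity and number of cells present in culture. Neuroprotection expressed as % (NP), mean ± SEM of at least three independent experiments.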

Compound | Activity [1] [%] | Activity [2] [%] | Activity [3] [%]
C#CCN(CC#C)[C@@H]1C[C@H](OC(=O)c2ccccc2)c2ccccc21 | 16.4 | 1.6 | -5.1
C#CCN(CC#C)[C@@H]1C[C@@H](O)c2ccccc21 | 19.6 | -0.5 | -1
C#CCN(CC#C)[C@@H]1C[C@@H](OC(=O)c2ccccc2)c2ccccc21 | -5.8 | -1.3 | 6.9
C#CCN(CC#C)[C@@H]1C[C@@H](OC(C)=O)c2ccccc21 | 12.3 | -0.5 | 0
C#CCN[C@@H]1C[C@@H](O)c2ccccc21 | 14.5 | 15.2 | 23.4
C#CCN(CC#C)[C@@H]1C[C@H](OC(C)=O)c2ccccc21 | 18.2 | -1.5 | 0
C#CCN[C@@H]1C[C@H](O)c2ccccc21 | 46.2 | 0 | 0
C#CCN(CC#C)[C@@H]1C[C@H](O)c2ccccc21 | 17.8 | 0 | -5
